Assay results as given in ChEMBL document CHEMBL1125497, “Synthesis and anticonvulsant activity of enaminones” (J Med Chem, 1992).

Legend:
Rattus norvegicus [1] = experiment: Per oral dose (0 mg/Kg) reducing rat corneal kindling 0.5 hr after administration.; assay type: functional
In short: (§1)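 Sprague-Dawley rats (85–95 g initial) were kindled with 4 s, 8 mA corneal stimulations (butacaine anesthesia) to 10 consecutive stage 5 seizures. After a vehicle shock and a 2-day shock-free period, test drug was given ip or po and a single shock applied at time of peak effect. Seizures were scored on a modified Racine 0–5 scale. ED50 is the dose reducing severity by 50% (Litchfield–Wilcoxon).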

Rattus norvegicus [2] = experiment: Average seizure score for the rat cornea 0.5 hr after peroral administration of 40 mg/kg of compound; assay type: functional; conditions: route oral; in short: as §1
[3] = Antiepileptic activity in male CF1 mice 2 hr after oral administration measured in maximum electroshock seizure(MES) test at a dose of 10 mg/kg (no. of animals treated /protected); activity value is 4/4; assay type: functional, Mus musculus
[4] = Antiepileptic activity in male CF1 mice 0.25 hr after oral administration measured in neurological toxicity (Tox) test at a dose of 10 mg/kg (no. of animals treated /protected); activity value is 0/4; assay type: functional, Mus musculus
Rattus norvegicus [5] = experiment: Average seizure score for the rat cornea 0.5 hr after peroral administration of 0 mg/kg of compound; assay type: functional; conditions: route oral; in short: as §1
[6] = Time of peak anticonvulsant effect in CF1 mice; assay type: functional, Mus musculus
In short: (§2)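 Male CF1 mice (ca. 24–34 g), compound in 0.5% methylcellulose suspension given ip or po; time (h) at which MES protection (against tonic hind limb extension) peaked was recorded and used for ED50 determination.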

[7] = Antiepileptic activity in male CF1 mice 30 min after administration measured in subcutaneous pentylenetetrazole (scMet) test at a dose of 100 mg/kg (no. of animals treated /protected); activity value is 0/1; assay type: functional, Mus musculus
[8] = Antiepileptic activity in male CF1 mice 0.25 hr after oral administration measured in maximum electroshock seizure(MES) test at a dose of 10 mg/kg (no. of animals treated /protected); activity value is 3/4; assay type: functional, Mus musculus
Rattus norvegicus [9] = experiment: Per oral dose (40 mg/Kg) reducing rat corneal kindling 0.5 hr after administration.; assay type: functional; in short: as §1
[10] = Time of peak neurotoxic effect in CF1 mice; assay type: ADME; conditions: mouse, in vivo
In short: (§3)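 Male CF1 mice (ca. 24–34 g), compound ip in 0.5% methylcellulose suspension; neurological deficit assessed by rotorod test, time (h) of peak neurotoxic effect recorded for TD50 determination.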

Rattus norvegicus [11] = experiment: Average seizure score for the rat cornea 0.5 hr after peroral administration of 50 mg/kg of compound; assay type: functional; conditions: route oral; in short: as §1
[12] = Antiepileptic activity in male CF1 mice 30 min after administration measured in subcutaneous pentylenetetrazole (scMet) test at a dose of 300 mg/kg (no. of animals treated /protected); activity value is 0/1; assay type: functional, Mus musculus
[13] = Antiepileptic activity in male CF1 mice 30 min after administration measured in maximum electroshock seizure(MES) test at a dose of 300 mg/kg (no. of animals treated /protected); activity value is 1/1; assay type: functional, Mus musculus
[14] = Antiepileptic activity in male CF1 mice 4 hr after administration measured in subcutaneous pentylenetetrazole (scMet) test at a dose of 300 mg/kg (no. of animals treated /protected); activity value is 0/1; assay type: functional, Mus musculus
[15] = Oral dose producing neurotoxic effects in 50% of rats; assay type: ADME, organism-based; conditions: rat, in vivo
In short: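 Phase VI screen in male Sprague-Dawley rats dosed orally. MES protection and rotorod toxicity were scored as animals responding over animals tested at 0.25, 0.5, 1, 2 and 4 h.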

[16] = Antiepileptic activity in male CF1 mice 4 hr after administration measured in neurological toxicity (Tox) test at a dose of 300 mg/kg (no. of animals treated /protected); activity value is 0/2; assay type: functional, Mus musculus
[17] = Protective index was measured as TD50/ED50; assay type: ADME; conditions: read-out: PI
[18] = Antiepileptic activity in male CF1 mice 30 min after administration measured in neurological toxicity (Tox) test at a dose of 100 mg/kg (no. of animals treated /protected); activity value is 1/8; assay type: functional, Mus musculus
Rattus norvegicus [19] = experiment: Per oral dose (50 mg/Kg) reducing rat corneal kindling 0.5 hr after administration.; assay type: functional; in short: as §1
[20] = Dose at which anticonvulsant activity was observed in mice; assay type: functional, Mus musculus
[21] = Antiepileptic activity in male CF1 mice 4 hr after administration measured in maximum electroshock seizure(MES) test at a dose of 100 mg/kg (no. of animals treated /protected); activity value is 0/3; assay type: functional, Mus musculus
[22] = Antiepileptic activity in male CF1 mice 4 hr after administration measured in subcutaneous pentylenetetrazole (scMet) test at a dose of 100 mg/kg (no. of animals treated /protected); activity value is 0/1; assay type: functional, Mus musculus
Rattus norvegicus [23] = experiment: Dose reducing the seizure severity in rat cornea 0.5 hr after peroral administration.; assay type: ADME, organism-based; conditions: po; in short: as §1
[24] = Antiepileptic activity in male CF1 mice 1 hr after oral administration measured in maximum electroshock seizure(MES) test at a dose of 6 mg/kg (no. of animals treated /protected); activity value is 2/4; assay type: functional, Mus musculus
[25] = Time of peak anticonvulsant effect in CF1 MICE after ip administration.; assay type: functional, Mus musculus; in short: as §2
[26] = Antiepileptic activity in male CF1 mice 4 hr after administration measured in maximum electroshock seizure(MES) test at a dose of 300 mg/kg; assay type: functional, Mus musculus
[27] = Antiepileptic activity in male CF1 mice 30 min after administration measured in neurological toxicity (Tox) test at a dose of 100 mg/kg (no. of animals treated /protected); activity value is 0/8; assay type: functional, Mus musculus
[28] = Dose elevating electroshock induced seizure by 20% in CF1 mice after ip administration.; assay type: functional, Mus musculus
In short: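 In CF1 male mice (ca. 24–34 g), compound was given ip in 0.5% methylcellulose. The current giving hind limb extension in 50% of mice was found by the up-and-down method, with 15–25 mice per group and a vehicle control group run with each experimental group. At least three doses were tested. The dose raising threshold current by 20% was taken from a plot of dose against % threshold increase.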

[29] = Time of peak anticonvulsant effect in CF1 MICE after po administration.; assay type: functional, Mus musculus; in short: as §2
[30] = Time of peak neurotoxic effect in CF1 MICE after ip administration.; assay type: ADME, organism-based; conditions: mouse, in vivo; in short: as §3
[31] = Antiepileptic activity in male CF1 mice 0.25 hr after oral administration measured in maximum electroshock seizure(MES) test at a dose of 50 mg/kg (no. of animals treated /protected); activity value is 2/4; assay type: functional, Mus musculus
[32] = Antiepileptic activity in male CF1 mice 4 hr after administration measured in subcutaneous pentylenetetrazole (scMet) test at a dose of 100 mg/kg; activity value is 0/1; assay type: functional, Mus musculus
[33] = Dose producing neurotoxic effects in 50% of the CF1 mice after intraperitoneal administration.; assay type: ADME; conditions: CF1, mouse, in vivo, ip
In short: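 Phase II quantification in CF1 male mice (ca. 24–34 g), dosing ip or po in 0.5% methylcellulose suspension. ED50 is protection from tonic hind limb extension in MES. TD50 is rotorod neurotoxicity. Both were read at time of peak effect and derived by Litchfield–Wilcoxon with 95% confidence limits.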

`COC(=O)C1C(=O)C=C(Nc2ccc(Cl)cc2)CC1C` (centres undefined) showed a Reduction (Rattus norvegicus [1]) of 0%, an Average seizure score (Rattus norvegicus [2]) of 2.6 and an Activity [3] of 4. The Activity [4] was 0, the Average seizure score (Rattus norvegicus [5]) was 4.9 and the TPE [6] was 0.5. For the same compound, the Activity [7] was 0, the Activity [8] was 3 and the Reduction (Rattus norvegicus [9]) was 49%. It also gave a TPE [10] of 2, an Average seizure score (Rattus norvegicus [11]) of 1.7 and an Activity [12] of 0. It also gave an Activity [13] of 1, an Activity [14] of 0 and a TD50 [15] of over 380 mg/kg. It also gave an Activity [16] of 0, a selectivity ratio [17] of 9.7 and an Activity [18] of 1. For the same compound, the Reduction (Rattus norvegicus [19]) was 67%, the Dose [20] was “<=100 mg kg-1” and the Activity [21] was 0. For the same compound, the Activity [22] was 0, the ED50 (Rattus norvegicus [23]; rat, in vivo) was 34.2 mg/kg and the Activity [24] was 2.
Compound `COC(=O)C1C(=O)C=C(NCc2ccccc2)CC1C` (centres undefined) has a Reduction (Rattus norvegicus [1]) of 0%, an Average seizure score (Rattus norvegicus [5]) of 5 and a TPE [25] of 0.5 h. For the same compound, the Activity [26] was 0.1, the Activity [27] was 0 and the TPE [6] was 0.5. It also gave a Dose [28] of 13 mg/kg, an Activity [7] of 0 and a TPE [29] of 0.5 h. The TPE [10] was 1, the Average seizure score (Rattus norvegicus [11]) was 3.6 and the Activity [12] was 0. For the same compound, the Activity [13] was 1, the TPE [30] was 0.25 h and the Activity [14] was 0. It also gave a TD50 [15] of over 500 mg/kg, an Activity [16] of 0 and a selectivity ratio [17] of 7.7. For the same compound, the Activity [31] was 2, the Reduction (Rattus norvegicus [19]) was 29% and the Dose [20] was “<=100 mg kg-1”. For the same compound, the Activity [21] was 0, the Activity [32] was 0 and the ED50 (Rattus norvegicus [23]; Rattus norvegicus, Cornea) was 78.3 mg/kg. For the same compound, the TD50 [33] was over 500 mg/kg.
